KDM4C inh = inhibitors of GASC-1 (KDM4C) histone demethylase, primary screen, biochemical, single concentration HTS; inhibition, % at 12.5 µM; GST-KDM4C 2-372, H3K9me3 peptide, LANCE TR-FRET; 96,000 compounds, 0.15% hits;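 active = mean replicate inhibition above about 25%, with at least 55% of replicates also reaching it, limit read from the data, passing the limit was not always enough; inconclusive = only one of those two conditions met; inactive = neither condition met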
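System – N-terminal GST-fused human GASC-1 (KDM4C) fragment, residues 2-372 · Input – enzyme final amount 10 nM · Technique – LANCE TR-FRET, Eu antibody, ULight-streptavidin, EDTA, ex 340 nm, em 618/671 nm · Medium – HEPES buffer, pH 7.5, plus ascorbate · Incubation – enzyme reaction 30 min, then detection 60 min, both room temperature · Reagent – H3K9me3 peptide with Fe(II)/2OG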
T cruzi growth-1 = T. cruzi intracellular proliferation inhibitors, primary screen, cell-based, beta-gal Tulahuen parasites, NIH3T3 host, luminescence | 77,000 compounds, 5.9% hits | inhibition, % at 8.34 µM | T. cruzi beta-gal in NIH3T3, GalScreen luminescence, 90 h;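 active = mean inhibition above about 93%, with at least 55% of replicates each passing it, limit read from the data, passing the limit was not always enough; inconclusive = only one of those two conditions holds; inactive = neither condition holds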
Pf Dd2 inh = P. falciparum Dd2 growth inhibitors, primary screen, SYBR Green fluorescence, single dose replicates | AID 1159554, 2015 | 94,000 compounds, 2.3% hits | activity change, % at 10 µM | 72 h; stronger effect = lower value; in the data active = activity change below about -80%; inconclusive = no clear call, values can overlap the other calls
IDH1 mut inh = inhibitors of IDH1 R132H reductase, primary screen, biochemical, plate reader, single point | Isocitrate dehydrogenase [NADP] cytoplasmic (Homo sapiens), O75874 | diaphorase/resazurin fluorescence, 60 min | inhibition, % at 10 µM | 70,000 compounds, 0.18% hits | AID 624101, 2012; in the data active = inhibition above about 34%; inconclusive = no clear call, values can overlap the other calls; inactive = below about 11%;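 note: 0% = DMSO and 100% = no enzyme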
Target sequence (O75874 whole entry R132H): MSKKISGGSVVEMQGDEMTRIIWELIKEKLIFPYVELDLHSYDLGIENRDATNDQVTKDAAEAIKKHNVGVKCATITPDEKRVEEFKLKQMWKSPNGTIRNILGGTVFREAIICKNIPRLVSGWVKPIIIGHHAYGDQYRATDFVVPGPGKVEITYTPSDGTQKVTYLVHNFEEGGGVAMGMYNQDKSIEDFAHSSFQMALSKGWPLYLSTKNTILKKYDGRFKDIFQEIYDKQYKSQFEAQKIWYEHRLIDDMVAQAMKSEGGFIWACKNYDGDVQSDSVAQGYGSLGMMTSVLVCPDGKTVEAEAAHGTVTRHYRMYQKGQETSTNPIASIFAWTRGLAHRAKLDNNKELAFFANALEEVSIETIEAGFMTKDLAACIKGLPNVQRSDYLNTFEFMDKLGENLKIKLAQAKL
T cruzi growth-2 = T. cruzi intracellular proliferation inhibitors, confirmation, cell-based, NIH3T3 host, beta-gal parasite, luminescence, cherry-pick; inhibition, % at 8.35 µM; shares compounds with T cruzi growth-1; 5,600 compounds, 72% hits; T. cruzi beta-gal in NIH3T3, GalScreen luminescence, 90 h; AID 651739, 2012;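 active = mean replicate inhibition above about 95% and at least 55% of replicates individually reaching it, limit read from the data; inconclusive = only one of the two criteria is met; inactive = neither criterion is met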
T cruzi growth-3 = inhibitors of intracellular T. cruzi replication, confirmation, NIH3T3 host cells, beta-gal parasites, cherry-pick, set 2. shares compounds with T cruzi growth-1. inhibition, % at 2.09 µM. T. cruzi beta-gal in NIH3T3, GalScreen luminescence, 90 h. 5,600 compounds, 21% hits. AID 651740, 2012;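 active = mean inhibition above about 95%, with at least 55% of replicates also reaching it, limit read from the data; inconclusive = meets just one of the two conditions; inactive = meets neither condition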;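 note: plate controls were neutral control median for no effect and positive control median for full effect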
NIH3T3 tox = cytotoxicity in mouse NIH/3T3 fibroblasts, confirmation, cytotoxicity control for T. cruzi proliferation inhibitor project, cell-based, cherry-pick, single point. AID 651742, 2012. 5,600 compounds, 14% hits. NIH/3T3 viability, CellTiter-Glo ATP luminescence, 90 h. shares compounds with T cruzi growth-1. cytotoxicity (signal decrease), % at 8.35 µM;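 active = mean signal decrease across replicates above about 35% based on untreated-well scatter, with enough replicates individually passing, limit read from the data; inconclusive = no rule stated though some were filed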;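 note: 0% = median of neutral control wells and 100% = median of positive control wells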
3T3 cytotox 2 = NIH/3T3 fibroblast cytotoxicity, confirmation, cytotoxicity control, cell-based, cherry-pick, single point, set 2. shares compounds with T cruzi growth-1. NIH/3T3 viability, CellTiter-Glo ATP luminescence, 90 h. inhibition, % at 24.9 µM. 5,600 compounds, 56% hits. AID 651744, 2012;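 active = mean loss of cell viability signal at or above a set limit, and enough replicates individually reaching it; inconclusive = meets only the mean limit or only the replicate share; inactive = meets neither condition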;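 note: 0% = median of neutral control wells and 100% = median of positive control wells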
Starred values were filed as active, the others as inactive; ? = inconclusive; / = no result given. Compounds with a hit are over-represented: about 5.9% of the library has one in this group of screens.

SMILES | KDM4C inh | T cruzi growth-1 | Pf Dd2 inh | IDH1 mut inh | T cruzi growth-2 | T cruzi growth-3 | NIH3T3 tox | 3T3 cytotox 2
COc1cccc(-c2ccc([C@@H]3[C@@H](CO)N4CCCCN(C(=O)c5ccc6c(c5)OCO6)C[C@@H]34)cc2)c1 | 0 | ? | 20 | / | 104* | 57 | 27 | 56*
CN1C(=O)c2cc(NC(=O)c3cccc(C(F)(F)F)c3)ccc2OC[C@@H]2O[C@H](CC(=O)NCCN3CCCC3)CC[C@@H]21 | -2 | 98* | 0 | / | 99* | 82 | -6 | 7
CCCN1[C@@H]2c3ccc(C4=CCCCC4)c(=O)n3C[C@H]1[C@H](CO)[C@H]2C(=O)NCCc1ccncc1 | 0 | / | -6 | / | / | / | / | /
Cc1cccc(-c2ccc([C@@H]3[C@@H](CO)N4CCCCN(S(=O)(=O)c5cn(C)cn5)C[C@@H]34)cc2)c1 | -1 | ? | -1 | / | 83 | -22 | 32 | 82*
Cc1coc(C)c1C(=O)CC1(O)C(=O)N(CCc2ccccc2)c2ccc(Cl)cc21 (stereo not given) | / | / | / | 0 | / | / | / | /
O=c1[nH]c2ccc(S(=O)(=O)NCc3ccco3)cc2[nH]1 | / | / | / | 2 | / | / | / | /
COc1cc(OC)c(NC(=O)CSc2nc3ccc([N+](=O)[O-])cc3s2)cc1Cl | / | / | / | 1 | / | / | / | /
CN(C)C(=O)c1cccc(-c2ccc3c(c2)[C@H]2[C@H](CCN2C(=O)c2ccccc2F)[C@@H](CO)N3)c1 | 1 | 101* | -49 | / | 104* | 51 | -8 | -14
COc1cccc(S(=O)(=O)N(C)C[C@H]2Oc3cc(C#CCC(C)C)ccc3S(=O)(=O)N([C@@H](C)CO)C[C@H]2C)c1 | 1 | ? | -77 | -3 | 96* | 112* | 18 | 66*
COc1ccc(CN(C)C[C@@H]2OCCCC[C@H](C)Oc3ccc(NC(=O)Nc4ccccc4)cc3C(=O)N([C@H](C)CO)C[C@@H]2C)cc1 | -1 | 114* | -23 | / | 88 | 109* | 43* | 107*
C[C@@H]1CN([C@@H](C)CO)S(=O)(=O)c2ccc(C#Cc3ccccc3F)cc2O[C@@H]1CN(C)C(=O)Cc1cccnc1 | 4 | ? | -48 | 9 | 102* | 41 | 33 | 70*
CN1c2ccc(-c3cccc(C#N)c3)cc2[C@H]2[C@H](CCN2S(=O)(=O)c2ccccc2)[C@H]1CO | -3 | 101* | 5 | / | 108* | 82 | 19 | 26*
CC(=O)Nc1ccccc1NC(=O)Cc1ccccc1[N+](=O)[O-] | / | / | / | 1 | / | / | / | /
C[C@H](CO)N1C[C@H](C)[C@@H](CN(C)Cc2ccc(-c3ccccc3)cc2)Oc2c(NC(=O)c3nc4ccccc4s3)cccc2C1=O | -2 | ? | -51 | / | 105* | 87 | 15 | 12
Cc1ccccc1S(=O)(=O)N1CC[C@H]2[C@H](CO)Nc3ccc(-c4ccc(C#N)cc4)cc3[C@H]21 | 2 | 115* | 7 | / | 107* | 77 | 52* | 69*
CC(C)C#Cc1ccc2c(c1)O[C@H](CN(C)C(=O)c1cccc(F)c1)[C@H](C)CN([C@H](C)CO)S2(=O)=O | -2 | 111* | -53 | 0 | 104* | 52 | 22 | 39*
C[C@@H]1CN([C@H](C)CO)C(=O)c2cccc(NC(=O)Nc3ccccc3)c2O[C@H]1CN(C)Cc1ccc(C(=O)Nc2ccccc2N)cc1 | -3 | 91 | -78 | 0 | / | / | / | /
CN1c2ccc(-c3ccccc3)cc2[C@@H]2[C@@H](CCN2C(=O)c2ccc3c(c2)OCO3)[C@H]1CO | -2 | 106* | 6 | / | 105* | 108* | 9 | 30*
CC1CCCCN1Cc1nc(N)nc(Nc2ccc3c(c2)OCCO3)n1 (stereo not given) | / | / | / | 0 | / | / | / | /
COc1ccc(NC(=O)CSC2=C(C#N)C(c3ccc(Cl)cc3)CC(=O)N2)cc1 (stereo not given) | / | / | / | 0 | / | / | / | /
C[C@H]1CN([C@@H](C)CO)S(=O)(=O)c2ccc(-c3cccc(F)c3)cc2O[C@H]1CN(C)S(=O)(=O)c1ccc(F)cc1 | 0 | 118* | -54 | / | 99* | 108* | 26 | 52*
C[C@@H]1CN([C@H](C)CO)C(=O)c2cc(NS(=O)(=O)c3ccc(Cl)cc3)ccc2O[C@@H](C)CCCCO[C@@H]1CN(C)C(=O)CCC(F)(F)F | 0 | 99* | -36 | / | 82 | 52 | 16 | 71*
C[C@@H]1CN([C@H](C)CO)C(=O)c2cc(NC(=O)Nc3ccc(F)cc3)ccc2O[C@@H](C)CCCCO[C@@H]1CN(C)Cc1ccc2c(c1)OCO2 | -3 | 88 | ? | / | / | / | / | /
C[C@H]1CN([C@@H](C)CO)C(=O)c2cc(NC(=O)Nc3ccc(F)cc3)ccc2O[C@H]1CN(C)Cc1ccc(C(=O)Nc2ccccc2N)cc1 | -4 | 51 | -71 | 0 | / | / | / | /
C[C@H](CO)N1C[C@H](C)[C@H](CN(C)Cc2cccnc2)Oc2cc(-c3ccccc3F)ccc2S1(=O)=O | 0 | 87 | -2 | 8 | / | / | / | /
COc1cccc(CNc2nc3ccccc3n2C)c1OC | / | / | / | -1 | / | / | / | /
COc1ccccc1C#Cc1ccc([C@H]2[C@H]3CN(CCC(F)(F)F)CCCCN3[C@H]2CO)cc1 | -2 | 43 | -36 | / | / | / | / | /
C[C@H]1CCCCO[C@H](CN(C)Cc2ccc3c(c2)OCO3)[C@@H](C)CN([C@@H](C)CO)C(=O)c2cc(NC(=O)Nc3ccc(C(F)(F)F)cc3)ccc2O1 | 1 | ? | -29 | 0 | 87 | 106* | 91* | 103*

Compound activity: PubChem, Broad Institute
